Each structure is given as a SMILES string. Activity calls are given as the source filed them. The calls are words filed in the database; no cut-off is given here.

Data on 4 compounds can be found in ChEMBL document CHEMBL3120089, “Indoloditerpenes from a marine-derived fungal strain of Dichotomomyces cejpii with antagonistic activity at GPR18 and cannabinoid receptors” (J Nat Prod, 2014).

Data set [1] deals with T1, G-protein coupled receptor 55 (Homo sapiens, UniProt Q9Y2T6). Kind of data set: Antagonist activity at human GPR55 expressed in CHO cells assessed as inhibition of LPI-mediated beta-arrestin recruitment after 90 mins by beta-galactosidase reporter gene assay. Format: cell-based. The procedure, abridged: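 CHO cells stably expressing GPR55; PathHunter β-galactosidase complementation. 20,000 cells/well seeded in Opti-MEM with 2% FCS and selection antibiotics, 24 h at 37 °C. Compounds added in PBS with 10% DMSO and 0.1% BSA, 90 min at 37 °C, against a constant 1 μM LPI. Galacton-Star/Emerald-II lysis reagent for 60 min at rt, then luminescence read. IC50 from three independent experiments in duplicate.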
T1 sequence (Q9Y2T6 whole entry): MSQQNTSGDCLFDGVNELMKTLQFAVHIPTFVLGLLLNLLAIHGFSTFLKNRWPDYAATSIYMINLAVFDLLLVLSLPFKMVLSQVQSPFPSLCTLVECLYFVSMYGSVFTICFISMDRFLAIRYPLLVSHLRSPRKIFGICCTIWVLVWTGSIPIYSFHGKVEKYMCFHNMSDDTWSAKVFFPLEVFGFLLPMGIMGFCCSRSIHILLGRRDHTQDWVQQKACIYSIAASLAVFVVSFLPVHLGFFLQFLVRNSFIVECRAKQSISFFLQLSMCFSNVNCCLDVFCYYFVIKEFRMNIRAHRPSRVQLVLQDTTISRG

Data set [2] concerns the target T1, G-protein coupled receptor 55. Kind of data set: Antagonist activity at human GPR55 expressed in CHO cells assessed as inhibition of LPI-mediated beta-arrestin recruitment at 10 uM after 90 mins by beta-galactosidase reporter gene assay relative to control. Format: cell-based. The procedure, abridged:
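PathHunter β-galactosidase β-arrestin assay in CHO cells stably expressing GPR55. Cells incubated 24 h at 37 °C before use. Screening at 10 μM compound against 1 μM LPI, 90 min at 37 °C. Chemiluminescent Galacton-Star detection for 60 min at rt. Result given as % inhibition; three independent experiments in duplicate.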
For orientation: Arrestin recruitment assays detect the binding of arrestin to an activated receptor.

Data set [3] deals with T2, Cannabinoid receptor 2 (Homo sapiens, UniProt P34972). Kind of data set: Displacement of [3H]-CP55940 from human CB2 receptor expressed in CHO cells. The data set is classed as cell-based. In outline:
(§1)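 Competition binding against agonist radioligand [3H]CP55,940 at CB1 or CB2 receptors. Compound stocks in DMSO, final DMSO 2.5%. Ki from concentration–inhibition curves; three independent experiments in duplicate.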
(Displacement assays read how much labelled ligand stays bound in the presence of the test substance.)

In data set [4] the target is Cannabinoid receptor 1 (Homo sapiens, UniProt P21554). Kind of data set: Displacement of [3H]-CP55940 from human CB1 receptor expressed in CHO cells. Format: cell-based. Particulars: for inhibition: concentration not given here. In outline: as §1
Cannabinoid receptor 1, sequence (P21554 whole entry): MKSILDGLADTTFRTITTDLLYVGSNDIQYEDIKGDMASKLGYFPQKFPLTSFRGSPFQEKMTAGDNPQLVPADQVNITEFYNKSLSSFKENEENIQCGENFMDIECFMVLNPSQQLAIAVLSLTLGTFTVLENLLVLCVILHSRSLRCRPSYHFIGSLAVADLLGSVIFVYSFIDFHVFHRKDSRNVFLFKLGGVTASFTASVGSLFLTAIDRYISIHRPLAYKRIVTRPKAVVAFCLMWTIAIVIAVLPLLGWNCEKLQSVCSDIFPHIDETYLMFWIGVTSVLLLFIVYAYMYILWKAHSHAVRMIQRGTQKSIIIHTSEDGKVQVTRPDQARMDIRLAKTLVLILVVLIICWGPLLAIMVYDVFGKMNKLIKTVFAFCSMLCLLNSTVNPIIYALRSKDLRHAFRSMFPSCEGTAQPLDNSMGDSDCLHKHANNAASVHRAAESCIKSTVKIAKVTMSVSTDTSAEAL
Data set [5] deals with T3, N-arachidonyl glycine receptor (Homo sapiens, UniProt Q14330).
T3 sequence (Q14330 whole entry): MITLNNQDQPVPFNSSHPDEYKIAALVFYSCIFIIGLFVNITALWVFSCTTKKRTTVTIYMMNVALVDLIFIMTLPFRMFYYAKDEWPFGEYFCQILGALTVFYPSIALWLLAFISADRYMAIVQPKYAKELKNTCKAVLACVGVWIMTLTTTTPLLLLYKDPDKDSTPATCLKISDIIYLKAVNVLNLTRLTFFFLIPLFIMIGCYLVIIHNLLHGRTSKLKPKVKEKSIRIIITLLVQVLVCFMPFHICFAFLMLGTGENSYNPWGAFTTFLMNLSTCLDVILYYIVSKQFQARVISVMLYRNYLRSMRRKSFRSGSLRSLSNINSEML
Description: Inverse agonist activity at human GPR18 expressed in CHO cells assessed as inhibition of 7.5 uM THC-mediated beta-arrestin recruitment after 90 mins by beta-galactosidase reporter gene assay. The data set is classed as cell-based.

In data set [6] the target is T2, Cannabinoid receptor 2. Kind of data set: Antagonist activity at human CB2 receptor expressed in CHO cells assessed as inhibition of forskolin-induced cAMP accumulation incubated for 5 mins followed by forskolin challenge measured after 15 mins by liquid scintillation counting analysis in presence of [3H]cAMP. The data set is classed as functional, cell-based. The procedure, abridged:
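CHO cells stably expressing human CB2; adenylate cyclase inhibition measured as intracellular cAMP, quantified by a cAMP competition binding assay; three independent experiments in duplicate.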
(In general: Cyclic AMP is a second messenger, typically raised through Gs and lowered through Gi signalling.)

The target in data set [7] is T3, N-arachidonyl glycine receptor. Description: Antagonist activity at human GPR18 expressed in CHO cells assessed as inhibition of […] uM THC-mediated beta-arrestin recruitment after 90 mins by beta-galactosidase reporter gene assay. The data set is classed as cell-based.
The nature of data set [8]: Solubility of the compound in water. Format: physicochemical. Particulars: buffer.
The test system of data set [9] is L6. Kind of data set: Cytotoxicity against rat L6 cells assessed as growth inhibition after 70 hrs by Alamar Blue assay. Format: cell-based. Particulars: L6, 70 h.

T2 sequence (P34972 whole entry): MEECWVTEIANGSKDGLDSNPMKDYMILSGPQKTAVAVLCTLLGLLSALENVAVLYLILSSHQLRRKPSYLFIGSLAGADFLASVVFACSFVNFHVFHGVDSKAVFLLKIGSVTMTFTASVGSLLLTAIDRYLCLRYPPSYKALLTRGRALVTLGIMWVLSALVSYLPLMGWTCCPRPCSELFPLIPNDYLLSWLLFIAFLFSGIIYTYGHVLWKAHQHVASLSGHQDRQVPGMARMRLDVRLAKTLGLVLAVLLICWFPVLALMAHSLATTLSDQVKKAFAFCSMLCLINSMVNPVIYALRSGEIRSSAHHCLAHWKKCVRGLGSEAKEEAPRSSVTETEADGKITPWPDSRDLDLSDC

Broadly, the IC50 is the midpoint of a concentration-inhibition curve. The term inhibition denotes the change of the read-out against control, counted positive when it falls. A word on the Ki: it is a measure of affinity in units of concentration, obtained from inhibition or displacement. The low end stands for a stronger hold on the target, the high end for a looser hold on the target. With `COC(C)(C)/C=C/C[C@]1(C)[C@@H](O)CC[C@@]2(C)[C@H]1CC[C@H]1Cc3c([nH]c4ccccc34)[C@@]12C`, the IC50 is over 10 µM in data set [1] and 13.4 µM in data set [5]. In addition, the inhibition worked out at 31% in data set [2], 33% in data set [3] (concentration not given here) and 39% in data set [4]. Moreover, the Ki in data set [3] and in data set [4] was over 10 µM in each case.

Take `CC(C)=CCC[C@]1(C)[C@@H](O[C@@H]2O[C@H](CO)[C@@H](O)[C@H](O)[C@@H]2O)CC[C@@]2(C)[C@H]1CC[C@H]1Cc3c([nH]c4ccccc34)[C@@]12C`: the inhibition entry in data set [6] is “Active”. Moreover, the IC50 in data set [1] was over 10 µM; in [7], over 10 µM; in data set [9], 58 µM. Moreover, the inhibition in data set [2] was 13%; in data set [4], 30%. Further, the Ki in data set [3] and in [4] was 10.6 µM in each case. In addition, the solubility entry in [8] was “soluble”.

In the case of `CC(C)=C[C@H]1C[C@]2(C)[C@H](CC[C@@]3(C)[C@H]2CC[C@H]2Cc4c([nH]c5ccccc45)[C@@]23C)O1`, the 50% inhibitory concentration (IC50) in data set [1] was over 10 µM; in data set [5], 9.91 µM. The inhibition in data set [2] worked out at 0%. The results for the Ki in data set [3] and in data set [4] were 4.76 µM and 4.4 µM, respectively.

On to `CC(C)=CCC[C@]1(C)[C@@H](O)CC[C@@]2(C)[C@H]1CC[C@H]1Cc3c([nH]c4ccccc34)[C@@]12C` [EMINDOLE SB], for which the IC50 in [1] and in [7] was over 10 µM in each case. The inhibition in [2] worked out at 12%. Also, the figures for the Ki in [3] and in data set [4] were 2.24 µM and 7.05 µM, respectively.
